Experimental data: ChEMBL document CHEMBL3853289, “Eucarobustols A-I, Conjugates of Sesquiterpenoids and Acylphloroglucinols from Eucalyptus robusta” (J Nat Prod, 2016)

How the values were obtained:
[1] = Cytotoxicity against human A549 cells assessed as reduction in cell viability incubated for 72 hrs by SRB assay; assay type: functional, cell-based; conditions: A549, 72 h
Outline: (§1)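 Cytotoxicity was tested against the HL-60 human leukemia and A-549 human lung adenocarcinoma lines, with adriamycin as the positive control. Potency was expressed as IC50.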

[2] = Cytotoxicity against human HL60 cells assessed as reduction in cell viability after 72 hrs by MTT assay; assay type: functional, cell-based; conditions: HL-60, 72 h; outline: as §1
[3] = target: T1, Tyrosine-protein phosphatase non-receptor type 1 (Homo sapiens, UniProt P18031); experiment: Inhibition of PTP1B (unknown origin) using pNPP as substrate after 3 mins by colorimetric analysis
T1 sequence (P18031 whole entry): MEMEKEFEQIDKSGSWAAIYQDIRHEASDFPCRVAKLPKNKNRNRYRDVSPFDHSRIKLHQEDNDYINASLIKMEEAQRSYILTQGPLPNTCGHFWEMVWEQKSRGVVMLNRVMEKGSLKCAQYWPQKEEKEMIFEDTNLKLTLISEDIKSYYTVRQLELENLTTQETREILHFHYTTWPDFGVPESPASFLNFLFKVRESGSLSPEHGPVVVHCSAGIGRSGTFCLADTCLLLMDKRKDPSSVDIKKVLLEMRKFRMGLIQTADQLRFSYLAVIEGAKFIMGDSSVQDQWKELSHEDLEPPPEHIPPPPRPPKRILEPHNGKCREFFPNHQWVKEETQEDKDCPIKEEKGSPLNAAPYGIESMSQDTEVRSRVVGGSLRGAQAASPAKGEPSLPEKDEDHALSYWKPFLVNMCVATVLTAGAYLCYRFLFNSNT

IC50 [3] | SMILES | IC50 [1] | IC50 [2]
4.1 µM | CO[C@]1(C)CC[C@@H]2[C@H]([C@H]3[C@H]1CC[C@]3(C)[C@@H](CC(C)C)c1c(O)c(C=O)c(O)c(C=O)c1O)C2(C)C | > 10 µM | > 10 µM
1.8 µM | CC(C)C[C@@H](c1c(O)c(C=O)c(O)c(C=O)c1O)[C@@]1(C)CC=C2[C@H](C)CC[C@@H]3[C@H]([C@@H]21)C3(C)C | > 10 µM | > 10 µM
1.3 µM | CC(C)C[C@H](c1c(O)c(C=O)c(O)c(C=O)c1O)[C@H]1CC[C@@H](C)[C@@]2(C)C1=CC[C@@H]1[C@H]2C1(C)C | – | –
1.6 µM | CC(C)C[C@@H](c1c(O)c(C=O)c(O)c(C=O)c1O)[C@@]1(C)CCC2=C1[C@H]1[C@@H](CC[C@H]2C)C1(C)C | > 10 µM | > 10 µM
4.5 µM | CC1=C2CC[C@](C)([C@@H](CC(C)C)c3c(O)c(C=O)c(O)c(C=O)c3O)[C@H]2[C@H]2[C@@H](CC1)C2(C)C | > 10 µM | > 10 µM
3 µM | CC(C)C[C@H](c1c(O)c(C=O)c(O)c(C=O)c1O)[C@@]1(C)CC=C2[C@H](C)CC[C@@H]3[C@H]([C@@H]21)C3(C)C | > 10 µM | > 10 µM
5.6 µM | CC(C)C[C@@H](c1c(O)c(C=O)c(O)c(C=O)c1O)[C@@]1(C)CC[C@@H]2[C@@H]1[C@H]1[C@@H](CC[C@]2(C)O)C1(C)C | > 10 µM | > 10 µM

Continued, compound first:

SMILES | IC50 [3] | IC50 [1] | IC50 [2]
CC(C)C[C@H](c1c(O)c(C=O)c(O)c(C=O)c1O)[C@@]1(C)CC[C@@H]2[C@@H]1[C@H]1[C@@H](CC[C@@]2(C)O)C1(C)C [MACROCARPAL B] | – | > 10 µM | > 10 µM
CC(C)CC(=O)c1c(O)c(C=O)c(O)c(C[C@@]2(C)CC[C@H]3C2=C[C@H](C(C)(C)O)CC[C@H]3C)c1O | 4.3 µM | > 10 µM | > 10 µM
C=C1CC[C@@H]2[C@H]([C@H]3[C@H]1CC[C@]3(C)[C@@H](CC(C)C)c1c(O)c(C=O)c(O)c(C=O)c1O)C2(C)C [MACROCARPAL C] | – | > 10 µM | > 10 µM
CC(=O)CC[C@@H]1[C@H]([C@H]2C(=O)CC[C@]2(C)[C@H](CC(C)C)c2c(O)c(C=O)c(O)c(C=O)c2O)C1(C)C | – | > 10 µM | > 10 µM
CC(C)C[C@@H](c1c(O)c(C=O)c(O)c(C=O)c1O)[C@H]1CC[C@@H](C)[C@@]2(C)C1=CC[C@@H]1[C@H]2C1(C)C | 4.3 µM | – | –
CC(C)C[C@H](c1c(O)c(C=O)c(O)c(C=O)c1O)[C@@]1(C)CC[C@H]2C1=C[C@H](C(C)(C)O)CC[C@H]2C | – | > 10 µM | > 10 µM
CC(C)C[C@@H](c1c(O)c(C=O)c(O)c(C=O)c1O)[C@@H]1CC[C@@](C)(O)[C@@H]2[C@@H]3[C@H](CC[C@]21C)C3(C)C | – | > 10 µM | > 10 µM
CC(C)C[C@H](c1c(O)c(C=O)c(O)c(C=O)c1O)[C@@H]1CC[C@@](C)(O)[C@@H]2[C@@H]3[C@H](CC[C@]21C)C3(C)C | – | > 10 µM | > 10 µM
CC(C)CC(c1c(O)c(C=O)c(O)c(C=O)c1O)C1CC[C@@H](C)C2=C[C@H](C(C)(C)O)CC[C@]21C (some centres not stated) | – | > 10 µM | > 10 µM
CC(C)C[C@@H](c1c(O)c(C=O)c(O)c(C=O)c1O)[C@@]1(C)CC[C@@H]2[C@@H]1[C@H]1[C@@H](CC[C@@]2(C)O)C1(C)C [MACROCARPAL A] | – | > 10 µM | > 10 µM
C=C(C)[C@@H]1C=C2[C@@H](C)CC[C@@H]([C@@H](CC(C)C)c3c(O)c(C=O)c(O)c(C=O)c3O)[C@]2(C)CC1 | 2.9 µM | – | –
CC(C)CC(c1c(O)c(C=O)c(O)c(C=O)c1O)[C@@]1(C)CC[C@H]2C1=C[C@H](C(C)(C)O)CC[C@H]2C (some centres not stated) | – | > 10 µM | > 10 µM
